Measured values from different studies.
Protocols differ between the studies behind these lines.
MDM2: E3 ubiquitin-protein ligase Mdm2 (MDM2, Homo sapiens, UniProt Q00987)
CHRM1: Muscarinic acetylcholine receptor M1 (CHRM1, Homo sapiens, UniProt P11229)

Compound | target | test | test system | conditions | quantity | value
CSCC[C@H](NC(=O)[C@@H](NC(=O)[C@@H](N)Cc1ccc(O)cc1)C(C)C)C(=O)NCC(=O)N[C@@H](Cc1c[nH]cn1)C(=O)O | Melanocortin receptor 3 (Mus musculus, UniProt P33033) | reporter gene, agonist | – | – | EC50 | > 100 µM
CC[C@H](C)[C@H](NC(=O)[C@H](CCCNC(=N)N)NC(=O)[C@H](CCCCN)NC(=O)[C@@H]1CCCN1C(=O)[C@@H](N)Cc1c[nH]c2ccccc12)C(=O)N[C@@H](C)C(=O)O | N-terminal Xaa-Pro-Lys N-methyltransferase 1 (Homo sapiens, UniProt Q9BV86) | binding, ITC | – | pH 7.5 | Kd | 47 µM
N[C@@H](C[C@]1(C(=O)O)C[C@H]2OC[C@@H](O)[C@@H](O)[C@H]2O1)C(=O)O | Glutamate receptor ionotropic, kainate 3 (Rattus norvegicus, UniProt P42264, F446Y) | ligand displacement, radioligand | – | – | Ki | 0.547 µM
CC(=O)N[C@@H](CC(C)C)C(=O)N[C@H](C(=O)N[C@@H](Cc1ccccc1)C(=O)N[C@@]1(C)CCCC=CCCC[C@@](C)(C(=O)N[C@@H](CCC(N)=O)C(=O)N[C@@H](CC(C)C)C(=O)N[C@H](C(=O)N[C@@H](CO)C(N)=O)[C@@H](C)O)NC(=O)[C@H](Cc2c[nH]c3ccccc23)NC(=O)[C@H](Cc2ccc(O)cc2)NC(=O)[C@H](CCC(=O)O)NC1=O)[C@@H](C)O | MDM2 | ligand displacement, FP | – | – | IC50 | 0.049 µM
C[N+]1(C)CCC(OC(=O)C(c2ccccc2)c2ccccc2)CC1 | CHRM1 | ligand displacement, radioligand | – | – | IC50 | 0.00467 µM
CC(C)C[C@H](NC(=O)[C@H](Cc1ccccc1)NC(=O)c1cnccn1)B(O)O | Chymase (CMA1, Homo sapiens, UniProt P23946) | enzyme activity, inhibitor | – | – | IC50 | 4.7 µM
Cc1cc(N2CCNCC2)nc2ccccc12 | CHRM1 | ligand displacement, radioligand | – | cell membranes | Ki | > 31.6 µM
CC(=O)N[C@H](C(=O)N[C@@H](CC(=O)O)C(=O)N[C@@H](CC(=O)O)C(=O)N[C@@H](Cc1ccccc1)C(=O)N[C@@H](CC(=O)O)C(=O)N[C@@H](CCCNC(=N)N)C(=O)N[C@H](C(=O)N[C@@H](Cc1c[nH]c2ccccc12)C(=O)N[C@@H](CCC(N)=O)C(=O)NCC(=O)N[C@@H](CC(C)C)C(=O)N[C@H](C(=O)NCC(=O)N[C@@H](CC(C)C)C(N)=O)C(C)C)C(C)C)C(C)C | MDM2 | ligand displacement, FP | – | – | Kd | 41 µM
Cc1cc(C)nc(Nc2ncc(C(=O)NCCc3c(C)[nH]c4ccccc34)cn2)c1 | Cytochrome P450 1A2 (CYP1A2, Homo sapiens, UniProt P05177) | enzyme activity, inhibitor | human, liver microsomes | – | IC50 | 16 µM
CC(=O)[C@@]1(O)CC[C@H]2[C@@H]3C=C(Cl)C4=CC(=O)[C@@H]5C[C@@H]5[C@]4(C)[C@H]3CC[C@@]21C | Progesterone receptor (PGR, Homo sapiens, UniProt P06401) | enzyme activity | – | – | IC50 | 0.003 µM
CCc1nnc(NS(=O)(=O)c2ccc(NC(=S)NC(=O)/C=C/c3ccc(F)cc3)cc2)s1 | Prostaglandin E2 receptor EP2 subtype (PTGER2, Homo sapiens, UniProt P43116) | cAMP, antagonist, TR-FRET | – | – | Kb | 0.0088 µM
COc1cc([C@@H]2c3cc4c(cc3[C@@H](O[C@@H]3O[C@@H]5CO[C@@H](C)O[C@H]5[C@H](O)[C@H]3O)[C@H]3COC(=O)[C@H]23)OCO4)cc(OC)c1O | Organic cation/carnitine transporter 2 (SLC22A5, Homo sapiens, UniProt O76082) | transporter uptake, inhibitor, radiometric | – | – | IC50 | 55 µM
CC(C)[C@@H]1NC(=O)[C@H](CO)NC(=O)[C@H](CO)NC(=O)[C@H](CO)N(C)C(=O)[C@H](CC(=O)O)NC(=O)[C@H](CO)NC(=O)[C@H](Cc2ccccc2)NC(=O)CSC[C@@H](C(=O)NCC(N)=O)NC(=O)[C@H](CC(N)=O)NC(=O)[C@H](CCCNC(=N)N)NC(=O)[C@H](C)NC(=O)[C@H](Cc2ccc(-c3ccccc3)cc2)NC(=O)[C@H](CC(N)=O)NC(=O)[C@@H]2CCCN2C1=O | MDM2 | ligand displacement, TR-FRET | – | – | Ki | > 8.06 µM
N[C@@H](CCP(=O)(O)O)C(=O)O | Metabotropic glutamate receptor 8 (Grm8, Rattus norvegicus, UniProt P70579) | calcium signal, agonist | – | – | EC50 | 0.0589 µM
COc1ccc(CCNC[C@H](O)c2ccc(O)cc2)cc1OC | Beta-3 adrenergic receptor (ADRB3, Homo sapiens, UniProt P13945) | cell-free assay | – | – | Ki | 2.1 µM
COc1cc(C(=O)N2CC[C@@H](O)[C@@H](N)C2)cc2nc(-c3cc4ccccc4n3CC3CC3)n(C)c12 | CHRM1 | calcium signal, antagonist, fluorescence | – | – | IC50 | 12.6 µM
